According to ChEMBL document CHEMBL1133507, “Novel bronchodilators: synthesis, transamination reactions, and pharmacology of a series of pyrazino[2,3-c][1,2,6]thiadiazine 2, 2-dioxides” (2000):
In brackets after ≈: the same amount, converted by molar mass. Activity calls are given as the source filed them. The rule behind the calls is not given here.

Assays:
Format in all cases: functional
[1] = species on record: Cavia porcellus; test: Bronchodilatory activity in vitro by tracheal tone inhibition at 30 ug/mL in guinea pig tracheal muscle.; details: Muscle tissue
Summary of the method: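 In vitro tracheal relaxation. Percent inhibition was recorded with 30 µg/mL test compound, each concentration assayed in duplicate. Inhibition above 50% was taken as pharmacologically significant.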

[2] = species on record: Cavia porcellus; test: Tracheal relaxing activity expressed as minimum inhibitory concentration required to obtain a inhibitory response by more than 50%; NA denotes no activity at 30 ug/mL.
Summary of the method: (§1)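 Tracheal relaxation was tested over several concentrations, each in duplicate. The value is the lowest concentration (µg/mL) giving more than 50% inhibition of the response.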

[3] = species on record: Cavia porcellus; test: Tracheal relaxing activity expressed as minimum inhibitory concentration required to obtain a inhibitory response by more than 50%; summary of the method: as §1

SMILES	MIC [2]	MIC [3] [µg/mL]	inhibition at 30 µg/mL [1] [%]
CCOC(=O)CN1c2nc(C)c(C)nc2C(N)=NS1(=O)=O	inactive	–	15
Cc1nc2c(nc1C)N(CC(=O)O)S(=O)(=O)N=C2N	inactive	–	13
CCCN1c2nc(CC)c(C)nc2C(N)=NS1(=O)=O	–	30 (≈ 106 µM)	51
CN1c2nc3c(nc2C(N)=NS1(=O)=O)CCCCC3	–	10 (≈ 35.5 µM)	88
CCN1c2nc(C)c(C)nc2C(N)=NS1(=O)=O	–	–	33
CCCc1nc2c(nc1C)C(N)=NS(=O)(=O)N2CC	inactive	–	34
CCc1nc2c(nc1CC)N(CC)S(=O)(=O)N=C2N	inactive	–	0
CCc1nc2c(nc1C)C(N)=NS(=O)(=O)N2CC	inactive	–	0
CCCc1cnc2c(n1)C(N)=NS(=O)(=O)N2CC	–	10 (≈ 37.1 µM)	90
CCN1c2nc(C)cnc2C(N)=NS1(=O)=O	inactive	–	42
CCc1nc2c(nc1C)N(CC)S(=O)(=O)N=C2N	–	10 (≈ 37.1 µM)	95
CCN1c2ncc(C)nc2C(N)=NS1(=O)=O	–	30 (≈ 124 µM)	67
CCN1c2nccnc2C(N)=NS1(=O)=O	inactive	–	13
CCN1c2nc(C(C)C)c(C(C)C)nc2C(N)=NS1(=O)=O	inactive	–	0
CCc1cnc2c(n1)N(CC)S(=O)(=O)N=C2N	–	30 (≈ 118 µM)	80
CCc1nc2c(nc1C)C(NC)=NS(=O)(=O)N2CC	–	30 (≈ 106 µM)	75
Cc1nc2c(nc1C)N(CCO)S(=O)(=O)N=C2N	–	30 (≈ 111 µM)	59
CCc1nc2c(nc1C)C(NN)=NS(=O)(=O)N2CC	–	30 (≈ 106 µM)	72
Cn1c(=O)c2nc[nH]c2n(C)c1=O.O [THEOPHYLLINE]	–	30	60
CCN1c2nc(C)c(Br)nc2C(N)=NS1(=O)=O	–	10 (≈ 31.2 µM)	88
CCc1nc2c(nc1C)C(NCCN(C)C)=NS(=O)(=O)N2CC	inactive	–	34
CCN1c2nc(C(C)C)c(C)nc2C(N)=NS1(=O)=O	–	30 (≈ 106 µM)	55
CCOC(=O)CN1c2ncc(C)nc2C(N)=NS1(=O)=O	inactive	–	20
CCN1c2ncc(C(C)C)nc2C(N)=NS1(=O)=O	–	30 (≈ 111 µM)	57
CCN1c2ncc(C(C)(C)C)nc2C(N)=NS1(=O)=O	–	30 (≈ 106 µM)	86
CCN1c2nc3c(nc2C(N)=NS1(=O)=O)CCCC3	–	10 (≈ 35.5 µM)	82
CCCN1c2nc(C)c(C)nc2C(N)=NS1(=O)=O	–	30 (≈ 111 µM)	58

The next lines start with results.

MIC [2]	MIC [3] [µg/mL]	SMILES	inhibition at 30 µg/mL [1] [%]
–	30 (≈ 104 µM)	CN1c2ncc(-c3ccccc3)nc2C(N)=NS1(=O)=O	56
inactive	–	CN1c2nccnc2C(N)=NS1(=O)=O	22
inactive	–	CCN1c2nc(-c3ccccc3)cnc2C(NCc2ccccc2)=NS1(=O)=O	20
–	10 (≈ 30.2 µM)	CCNC1=NS(=O)(=O)N(CC)c2ncc(-c3ccccc3)nc21	74
inactive	–	Cc1nc2c(nc1-c1ccccc1)C(N1CCCC1)=NS(=O)(=O)N2C	10
inactive	–	CN1c2nc(-c3ccccc3)cnc2C(NCCN)=NS1(=O)=O	6
inactive	–	CCN1c2ncc(-c3ccccc3)nc2C(N)=NS1(=O)=O	20
–	30 (≈ 92.7 µM)	CN1c2nc(-c3ccccc3)c(Cl)nc2C(N)=NS1(=O)=O	86
inactive	–	CCN1c2ncc(C)nc2C(NCc2ccccc2)=NS1(=O)=O	27
–	30 (≈ 111 µM)	CCNC1=NS(=O)(=O)N(CC)c2ncc(C)nc21	63
–	3 (≈ 9.89 µM)	CCN1c2nc(-c3ccccc3)cnc2C(N)=NS1(=O)=O	95
–	30 (≈ 94.5 µM)	CCN1c2nc(C)c(-c3ccccc3)nc2C(N)=NS1(=O)=O	93
–	10 (≈ 35.3 µM)	CCCCc1nc2c(nc1C)C(N)=NS(=O)(=O)N2C	64
–	10 (≈ 32.9 µM)	CN1c2nc(-c3ccccc3)cnc2C(NN)=NS1(=O)=O	81
inactive	–	Cc1cnc2c(n1)C(N)=NS(=O)(=O)N2C	45
inactive	–	CCN1c2nc(-c3ccccc3)c(-c3ccccc3)nc2C(N)=NS1(=O)=O	24
inactive	–	Cc1nc2c(nc1C)N(C)S(=O)(=O)N=C2NCc1ccccn1	31
–	10 (≈ 27.7 µM)	CCOC(=O)CN1c2nc(-c3ccccc3)cnc2C(N)=NS1(=O)=O	72
inactive	–	CCc1nc2c(nc1C)C(NCCO)=NS(=O)(=O)N2CC	41
–	3 (≈ 11.8 µM)	CCc1nc2c(nc1C)C(N)=NS(=O)(=O)N2C	95
–	3 (≈ 9.45 µM)	CCN1c2nc(-c3ccccc3)c(C)nc2C(N)=NS1(=O)=O	100
–	10 (≈ 39.2 µM)	CCc1cnc2c(n1)C(N)=NS(=O)(=O)N2CC	72
–	30 (≈ 78.5 µM)	CCN1c2nc(-c3ccccc3)c(Br)nc2C(N)=NS1(=O)=O	63
–	3 (≈ 12.4 µM)	Cc1nc2c(nc1C)N(C)S(=O)(=O)N=C2N	92
